Test results taken from article PMC3328401 (Journal of Medicinal Chemistry, 2012).

Key:
LS 174T cells [1] = assay: Concentration-dependent uptake; assay type: cell-based, human; details: 3 h exposure, estimated
[2] = test system: U-87 MG glioblastoma cells; assay: Clonogenic survival; assay type: cell-based, human; details: U-87, after eight weeks in culture
[3] = Chemical hydrolysis of cycloSal phosphate triesters in phosphate buffer; assay type: physicochemical; details: phosphate buffer 50 mM, pH 7.3, 37°C, ~15% acetonitrile
OVCAR-3 cells [4] = assay: Concentration-dependent uptake; assay type: cell-based, human; details: OVCAR-3, 3 h exposure, estimated
OVCAR-3 cells [5] = assay: Subcellular distribution of 125I-labeled reagents; assay type: cell-based, human; details: for ^125I in cytoplasm, 24 hours / ^125I in nucleus, 24 hours: 1 h incubation then 24 h in fresh nonradioactive medium; for ^125I in cytoplasm, 1 hour / ^125I in nucleus, 1 hour: 1 h incubation, 55.5 kBq/mL
In short: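 OVCAR-3 cells were kept in RPMI-1640 with insulin, 2 mM L-glutamine and 20% FBS and expanded as intraperitoneal xenografts in athymic nude mice. Cells in six T150 flasks attached overnight, then were exposed 1 h to ¹²⁵I compound (55.5 kBq/mL). Three flasks were processed immediately and three after 24 h in fresh medium. Cells were trypsinized, counted, fractionated into nuclear/cytoplasmic compartments and gamma-counted.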

OVCAR-3 cells [6] = assay: Uptake kinetics; assay type: cell-based, human
In short: (§1)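 Cells were plated at 2×10⁵/well in 6-well plates in 3 mL growth medium: OVCAR-3 in RPMI-1640 with 20% FBS, LS 174T in EMEM with 10% FBS. After 24 h, radiolabeled compound (~13.6–46.9 kBq/mL) was added at staggered times, up to 360 min, in triplicate. Medium was gamma-counted for radioactive concentration. Cells were washed twice with ice-cold PBS, trypsinized and gamma-counted for cell-associated activity.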

[7] = Lipophilicity, shake-tube method n-octanol/phosphate buffered saline; assay type: physicochemical; details: n-octanol / phosphate buffered saline 10 mM, pH 6.8
U-87 MG cells = assay: Subcellular distribution and DNA retention of 125I; assay type: cell-based, human
In short: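 U-87 MG cells (~1×10⁶ per T75, EMEM with 10% FBS) were grown 24 h, then given radiolabeled compound for 1 h. They were processed immediately or after 24 h in fresh nonradioactive medium. Pellets (1,000 rpm, 4°C, 15 min) were fractionated with nuclear/cytoplasmic extraction reagents into cytoplasm, soluble nuclear and DNA fractions, which were gamma-counted. DNA-bound ¹²⁵I was also measured after genomic-tip DNA isolation. Longer exposures of 40–144 h were also run.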

LS 174T cells [8] = assay: Uptake kinetics; assay type: cell-based, human
[9] = test system: LS 174T colorectal adenocarcinoma cells; assay: Clonogenic survival and cell-retained 125I; assay type: cell-based, human; details: 4 h, 185 kBq/mL
In short: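 LS 174T cells (2×10⁶ per T75) attached ~18 h, then exposed 4 h at 37°C to radiolabeled compound (185 kBq) or to nonradioactive medium for controls. Cells were washed, trypsinized and counted for viability. 1 mL of a 1×10⁶ cells/mL suspension was gamma-counted for cell-associated ¹²⁵I. Cells were plated in duplicate T25 flasks at 1,000, 500 and 100 cells/flask. Methanol-fixed colonies were scored after three weeks. Surviving fraction is treated/control colonies.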

[10] = test system: LS 174T and OVCAR-3 cancer cell lines; assay: Uptake kinetics, cell-associated activity after 3 h; assay type: cell-based, human; details: after 3 h incubation
In short: as §1

human BChE = human BChE (Homo sapiens, UniProt P06276); assay: Gel electrophoresis/autoradiography of radioactive compounds with BChE; assay type: binding; details: BChE 0.02 U or increasing activities, 30 min
In short: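 Radioactive compounds with human BChE were run on native and nonreducing SDS-PAGE gels at constant 150 V or 190 V for 1 h. Gels were exposed to autoradiography film at −80°C for 1–48 h, depending on applied radioactivity. Native gels were stained for BChE activity with 1 mM butyrylthiocholine iodide as substrate (Karnovsky–Roots method).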

[11] = intravenously administered; cited from earlier work
[12] = after intratumor injections; cited from earlier work

human BChE, sequence (P06276 29-602): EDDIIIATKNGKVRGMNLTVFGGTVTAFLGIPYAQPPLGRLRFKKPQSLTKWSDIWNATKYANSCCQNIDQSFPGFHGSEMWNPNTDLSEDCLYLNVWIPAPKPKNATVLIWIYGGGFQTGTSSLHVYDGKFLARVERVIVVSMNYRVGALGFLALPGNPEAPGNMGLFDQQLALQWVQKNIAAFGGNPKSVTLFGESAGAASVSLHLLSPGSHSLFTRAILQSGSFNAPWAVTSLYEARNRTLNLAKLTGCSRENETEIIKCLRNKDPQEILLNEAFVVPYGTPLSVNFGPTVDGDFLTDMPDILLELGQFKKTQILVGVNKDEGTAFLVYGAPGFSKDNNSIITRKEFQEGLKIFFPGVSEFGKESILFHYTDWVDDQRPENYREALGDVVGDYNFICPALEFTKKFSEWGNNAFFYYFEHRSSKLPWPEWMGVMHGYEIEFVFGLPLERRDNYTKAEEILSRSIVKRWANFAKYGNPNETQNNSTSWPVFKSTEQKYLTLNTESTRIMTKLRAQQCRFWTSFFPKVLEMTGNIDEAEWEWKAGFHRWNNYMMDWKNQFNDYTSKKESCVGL

O=c1[nH]c(=O)n([C@H]2C[C@H](O)[C@@H](COP3(=O)OCc4ccccc4O3)O2)cc1[125I] (some centres unmarked) [6b-fast, 5-[^125I]-Iodo-5′-O-cycloSaligenyl-2′-deoxyuridine Monophosphate]
Bmax (LS 174T cells [1]): ~ 1,300 molecules/cell | colony formation [2]: failed to produce any colonies | k (rate of hydrolysis) [3]: 0.00225 min⁻¹ | Bmax (OVCAR-3 cells [4]): ~ 7,400 molecules/cell

O=c1[nH]c(=O)n([C@H]2C[C@H](O)[C@@H](COP3(=O)OCc4ccccc4O3)O2)cc1[125I] (some centres unmarked) [6b-slow, 5-[^125I]-Iodo-5′-O-cycloSaligenyl-2′-deoxyuridine Monophosphate]
^125I in cytoplasm, 24 hours (OVCAR-3 cells [5]): 6.0 (0.7) cpm/10^3 cells (std dev) | ^125I in nucleus, 24 hours (OVCAR-3 cells [5]): 31.3 (6.0) cpm/10^3 cells (std dev) | ^125I in cytoplasm, 1 hour (OVCAR-3 cells [5]): 14.8 (6.8) cpm/10^3 cells (std dev) | ^125I in nucleus, 1 hour (OVCAR-3 cells [5]): 4.9 (2.5) cpm/10^3 cells (std dev) | uptake ratio of slow to fast diastereomer (OVCAR-3 cells [6]; OVCAR-3, after 90 min): ~ 1.7 | uptake rate, slow relative to fast diastereomer (OVCAR-3 cells [6]; OVCAR-3, up to 90 min): 6.5 × | Bmax (LS 174T cells [1]): ~ 6,800 molecules/cell | Log P [7]: 0.66 (± 0.03) | 125I accumulated in DNA (U-87 MG cells; U-87, 40-h incubation, 19.6 kBq/mL, genomic tips method): 1.18 (0.11) mBq ^125I/cell | colony formation [2]: failed to produce any colonies | k (rate of hydrolysis) [3]: 0.00152 min⁻¹ | uptake ratio of slow to fast diastereomer (LS 174T cells [8]; after 90 min): ~ 1.7 | uptake rate, slow relative to fast diastereomer (LS 174T cells [8]; up to 90 min): 4.6 × | Bmax (OVCAR-3 cells [4]): > 50,000 molecules/cell

Cc1cccc2c1OP(=O)(OC[C@H]1O[C@@H](n3cc([125I])c(=O)[nH]c3=O)C[C@@H]1O)OC2 (some centres unmarked) [7b-fast, 5-[^125I]-Iodo-5′-O-cyclo(3-methylSaligenyl)-2′-deoxyuridine Monophosphate]
125I retained per cell [9]: 0.196 (0.06) mBq ^125I/cell | k (rate of hydrolysis) [3]: 0.000544 min⁻¹

Cc1cccc2c1OP(=O)(OC[C@H]1O[C@@H](n3cc([125I])c(=O)[nH]c3=O)C[C@@H]1O)OC2 (some centres unmarked) [7b-slow, 5-[^125I]-Iodo-5′-O-cyclo(3-methylSaligenyl)-2′-deoxyuridine Monophosphate]
^125I in cytoplasm, 24 hours (OVCAR-3 cells [5]): 1.8 (0.6) cpm/10^3 cells (std dev) | ^125I in nucleus, 24 hours (OVCAR-3 cells [5]): 29.3 (7.0) cpm/10^3 cells (std dev) | ^125I in cytoplasm, 1 hour (OVCAR-3 cells [5]): 13.0 (1.3) cpm/10^3 cells (std dev) | ^125I in nucleus, 1 hour (OVCAR-3 cells [5]): 5.4 (0.4) cpm/10^3 cells (std dev) | 125I retained per cell [9]: 0.566 (0.333) mBq ^125I/cell | surviving fraction [9]: 0.63 (0.22) mBq | cell-associated radioactivity, OVCAR-3 compared to LS 174T (OVCAR-3 cells [6]): 1.7 × | ratio of slow to fast uptake (OVCAR-3 cells [6]; OVCAR-3, after 6 h): 3.5 | k (rate of hydrolysis) [3]: 0.000463 min⁻¹ | ratio of slow to fast uptake (LS 174T cells [8]; after 6 h): 3.0

CC(C)(C)c1cc(C(C)(C)C)c2c(c1F)COP(=O)(OC[C@H]1O[C@@H](n3cc([125I])c(=O)[nH]c3=O)C[C@@H]1O)O2 (some centres unmarked) [8b-slow, 5-[^125I]-Iodo-5′-O-[cyclo-3,5-di-(tert-butyl)-6-fluoroSaligenyl]-2′-deoxyuridine Monophosphate]
cell associated activity relative to the corresponding 6b diastereomer [10]: ~ 180 × | cell associated activity relative to the corresponding 7b diastereomer [10]: 35 × | ^125I in cytoplasm, 24 hours (OVCAR-3 cells [5]): 2.8 (0.7) cpm/10^3 cells (std dev) | ^125I in nucleus, 24 hours (OVCAR-3 cells [5]): 91.6 (5.7) cpm/10^3 cells (std dev) | ^125I in cytoplasm, 1 hour (OVCAR-3 cells [5]): 87.3 (7.5) cpm/10^3 cells (std dev) | ^125I in nucleus, 1 hour (OVCAR-3 cells [5]): 7.8 (0.6) cpm/10^3 cells (std dev) | binding to BChE on gel autoradiograph (human BChE): BChE activity-dependent binding

CC(C)(C)c1cc(C(C)(C)C)c2c(c1F)COP(=O)(OC[C@H]1O[C@@H](n3cc([125I])c(=O)[nH]c3=O)C[C@@H]1F)O2 (some centres unmarked) [24b-slow, 5-[^125I]-Iodo-5′-O-[cyclo-3,5-Di-(tert-butyl)-6-fluoroSaligenyl]-3′-fluoro-2′,3′-dideoxyuridine]
binding to BChE on gel autoradiograph (human BChE): BChE activity-dependent binding | uptake and retention lower in the cytoplasm, nucleus and DNA (U-87 MG cells; U-87 MG, 1 h treatment): ~ 20 × | presence in intracellular compartments at 24 h (U-87 MG cells; U-87 MG, 24 h in fresh medium): practically undetectable | k (rate of hydrolysis) [3]: 0.000224 min⁻¹

O=c1[nH]c(=O)n([C@H]2C[C@H](O)[C@@H](CO)O2)cc1[125I] [^125IUdR, 5-[^125I]Iodo-2′-deoxyuridine]
time to destruction in circulation [11]: within a few min | injected ^125IUdR associated with one gram of tumor [12]: ~ 0.02% | tumor uptake, range [12]: 0.001–0.06 % ID/g
